FXIa inh: human FXIa protease inhibitors, primary screen, biochemical, 1536-well; purified FXIa, Boc-Glu-Ala-Arg-AMC fluorogenic substrate; inhibition, % at 5 µM; 220,000 compounds, 0.14% hits;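 active means inhibition of at least 40%; inactive means inhibition below 40%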;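 further: fluorescence of freed AMC excited at 355 nm; 0% = enzyme without compound and 100% = no enzyme blank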
FXIIa inh: human FXIIa protease inhibitors, primary screen, biochemical, 1536-well; Coagulation factor XII (Homo sapiens), P00748; purified FXIIa, Boc-QGR-AMC fluorogenic substrate, 2 h; inhibition, % at 5 µM; 220,000 compounds, 0.3% hits; AID 800, 2007; in the data active means inhibition above about 40%;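 further: 0% = enzyme with no compound and 100% = blank without enzyme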
Wee1 degr inh: Wee1 degradation inhibitors, primary screen, cell-based, HeLa, Wee1K328M-luciferase, luminescence; Wee1-like protein kinase (Homo sapiens), P30291; HeLa Luc-Wee1K328M stability; 100% = proteasome inhibitor MG132 effect; reporter increase, % at 5 µM; 220,000 compounds, 1.2% hits;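 active means activation above the mean of all tested compounds plus 3 SD, set per screening run, cut at about 8.8% in these data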;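 further: cells exposed to compound for 20 h before luminescence read; 0% = DMSO alone and 100% = MG132 at 30 µM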
hK5 inh: human KLK5 protease inhibitors, primary screen, biochemical, 1536-well. 210,000 compounds, 0.59% hits. recombinant hK5, fluorogenic AMC substrate cleavage. inhibition, % at 5 µM. Kallikrein-5 (Homo sapiens), Q9Y337;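 active means inhibition of 40% or more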;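 further: 0% = enzyme controls without compound and 100% = no-enzyme blanks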
Target sequence (Q9Y337 67-293 limits assumed): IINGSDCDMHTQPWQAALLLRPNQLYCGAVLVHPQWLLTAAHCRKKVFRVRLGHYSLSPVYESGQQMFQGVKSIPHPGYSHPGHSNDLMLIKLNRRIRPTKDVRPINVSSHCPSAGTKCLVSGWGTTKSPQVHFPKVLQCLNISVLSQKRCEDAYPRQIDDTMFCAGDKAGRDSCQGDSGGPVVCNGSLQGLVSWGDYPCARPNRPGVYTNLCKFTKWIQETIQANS
thrombin 1536: human alpha-thrombin inhibitors, primary screen, counter-screen for coagulation protease inhibitor project, biochemical, 1536-well, fluorogenic AMC substrate. 220,000 compounds, 0.26% hits. Boc-VPR-AMC fluorogenic substrate cleavage. Prothrombin (Homo sapiens), P00734. inhibition, % at 5 µM;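 active means inhibition at or above 40%; inactive means inhibition below 40%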;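 further: 0% = enzyme with no compound and 100% = wells without enzyme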
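System: Human alpha-thrombin protein | Medium: pH 7.5 Tris (50 mM) with NaCl 150 mM, Tween 20 0.05% | Times: Enzyme reaction carried out at room temperature | Detection: AMC fluorescence, 355/460 nm | Evaluation: Percent inhibition scaled between no-compound controls and no-enzyme blanks | Benchmarks: Enzyme without compound as high, wells lacking enzyme as low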
Wee1 stab conf: Wee1 degradation inhibitors, confirmation, cell-based, HeLa, Wee1K328M-luciferase, luminescence, triplicate; activation, % at 5 µM; shares compounds with Wee1 degr inh; 1,100 compounds, 4% hits; HeLa Luc-Wee1K328M degradation; vehicle 0%, proteasome-blocked wells 100%; in the data active means activation above about 8.9%
An asterisk follows results filed as active; i = inactive; · = no result shown. Most compounds without a hit are left out; they make up all but 2.2% or so of the library.

SMILES	FXIa inh	FXIIa inh	Wee1 degr inh	hK5 inh	thrombin 1536	Wee1 stab conf
CCCn1c(C)cc(C(=O)COC(=O)c2ccc[nH]c2=O)c1C	-13	4	1	1	-8	·
COC(=O)c1ccc(NC(=O)CSc2nnc(C(C)NC(=O)c3ccccc3Cl)n2C)cc1 (stereo not given)	-4	9	22*	5	-6	0
CSCCC(NC(C)=O)C(=O)Oc1ccc2c3c(c(=O)oc2c1)CCCC3 (stereo not given)	-9	-56	0	i	-8	·
CCNC(=O)COc1ncnc2scc(-c3ccc(F)cc3)c12	-5	1	2	-15	3	·
COc1cc(Cl)c(S(=O)(=O)N2CCOCC2)cc1Cl	-18	-13	0	3	2	·
CS(=O)(=O)N1CCC(C(=O)NCc2ccc(Cl)cc2Cl)CC1	-11	5	2	-1	-2	·
CC12CN3CC(C)(CN(C1)C3c1ccc3c(c1)OCO3)C2O (stereo not given)	0	3	-1	-2	-4	·
CCOC(=O)c1ccc2ncc(-c3ccccc3)nc2c1	-2	7	18*	-1	-9	-1
COc1cc([N+](=O)[O-])ccc1NC(=O)C[n+]1cccc(C(C)=O)c1	-5	3	-1	-4	-8	·
Cc1ccc(C(C)C)c(OCc2nn(CC(=O)c3ccc(OC(F)F)cc3)c3[n+]2CCCCC3)c1	-1	-3	18*	-20	-2	-2
CCOC(=O)Cc1c(C)nc2cc(-c3ccc(Cl)cc3)[nH]n2c1=O	4	19	0	-22	1	·
NC(=S)N/N=C/c1ccc(Br)o1	-4	6	17*	-5	-29	2
Cc1ccc2nc(-c3ccc(NC(=O)COC(=O)c4cncc(Br)c4)cc3)sc2c1	0	7	15*	-14	-11	-3
COc1cccc(NC(=O)Nc2ccc3c(c2)nnn3C)c1	-8	2	16*	-15	-7	0
Cn1c(C(=O)Nc2ccc3c(c2)OCCO3)cc2sccc21	21	31	16*	-15	5	7
O=C(CSc1nnc(Cc2ccccc2)n1-c1ccccc1)NNC(=O)Cc1ccccc1	-5	-4	17*	2	0	-4
Cc1cc(C)n(CC(C)NCc2cn[nH]c2-c2ccc(C)c(C)c2)n1 (stereo not given)	-6	1	-2	-9	-7	·
C#CCNC(=O)/C=C/c1ccc(C)cc1	9	15	-1	-4	4	·
Cc1cc(Cl)ccc1NC(=S)Nc1ccccn1	2	6	15*	-5	-7	12*
COc1ccc(-c2nc(-c3ccc4c(c3)OCO4)[nH]c2-c2ccc(OC)cc2)cc1	11	8	13*	-19	-9	0
COc1ccc(-c2nc3cc([N+](=O)[O-])ccc3o2)cc1	10	27	14*	·	15	1
COc1ccc(NS(=O)(=O)c2ccc(OCC(=O)N3CCOCC3)cc2)cc1	-4	4	6	-6	-3	·
Cc1cc(N/N=C/c2ccc(F)cc2)nc(NCc2ccccc2)n1	0	3	12*	1	-2	-6
C#CCOCCOCCOCCNc1nc(N2CCN(C(=O)[C@H]([C@@H](C)CC)n3cc([C@@H](N)CC(C)C)nn3)CC2)nc(N2CCN(C(=O)[C@H](CCCCN)n3cc([C@@H](N)CC(C)C)nn3)CC2)n1	23	5	6	-3	-3	·
CNC(=O)COc1ncnc2scc(-c3ccc(F)cc3)c12	5	9	12*	0	4	1
CC(C)(CC(=O)O)CC(=O)Nc1ccc(Oc2ccc(C(C)(C)C)cc2)nc1	2	8	1	0	-5	·
CCOC(=O)c1[nH]c(C)c(CN(C(C)=O)c2ccc(OCC)cc2)c1C	9	11	13*	23	9	1
O=C(O)CCCCCN1C(=O)CSC1=S	2	6	-4	1	-10	·
CC(C)CC1c2[nH]c3ccccc3c2CCN1C(=O)CCC(=O)N(C)C (stereo not given)	-4	3	-4	-3	-12	·
Nc1nc2ccc(C(=O)Nc3ccccc3)cc2s1	2	10	15*	-2	-8	3

Assay outcomes (PubChem)
